According to ChEMBL document CHEMBL4033651, “Exploration of flexible phenylpropylurea scaffold as novel cardiac myosin activators for the treatment of systolic heart failure” (Eur J Med Chem, 2017):

Columns and labels:
Bos taurus = species: Bos taurus; test: Activation of actin-stimulated bovine cardiac myosin S1 fragment ATPase activity in sarcomere at 10 uM after 10 mins by spectrophotometric analysis
Procedure, shortened: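 Bovine cardiac S1 myosin with actin thin filament complex at pCa 6.5, in 20 mM Tris HCl pH 7.5, 15 mM KCl, 6 mM MgCl2, 1 mM ATP. Compound at 10 μM, 10 min at room temperature. Stopped with Cytophos reagent; liberated phosphate read at 650 nm. % activity calculated relative to DMSO negative control, blank-corrected.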

[1] = Solubility of the compound in water; format: physicochemical; settings: buffer
Procedure, shortened: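 Final solution concentration measured by HPLC against three standards of known concentration.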

Rattus norvegicus [2] = test: Positive inotropic activity in Sprague-Dawley rat heart assessed as left ventricle fractional shortening at 2 to 16 ug/kg/min for 3 mins by echocardiographic analysis; format: functional
Procedure, shortened: (§1)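 Seven-week-old male Sprague-Dawley rats under 1.5 % isoflurane via nosecone. Drug given through a right internal jugular vein central line. Left ventricular fractional shortening and ejection fraction measured by echocardiography with and without sample, expressed as % increase.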

Rattus norvegicus [3] = test: Positive inotropic activity in Sprague-Dawley rat heart assessed as ejection fraction at 2 to 16 ug/kg/min for 3 mins by echocardiographic analysis; format: functional; procedure, shortened: as §1
Oryctolagus cuniculus = species: Oryctolagus cuniculus; test: Activation of actin-stimulated rabbit psoas skeletal muscle myosin S1 fragment ATPase activity at 100 uM after 10 mins by spectrophotometric analysis
Procedure, shortened: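 Rabbit skeletal S1 myosin with actin thin filament complex at pCa 6.5, in 20 mM Tris HCl pH 7.5, 15 mM KCl, 6 mM MgCl2, 1 mM ATP. Compound at single 100 uM dose, 10 min at room temperature. Cytophos stop; phosphate read at 650 nm. % activity versus blank-corrected DMSO control.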

Gallus gallus = species: Gallus gallus; test: Activation of actin-stimulated chicken gizzard smooth muscle myosin S1 fragment ATPase activity at 100 uM after 10 mins by spectrophotometric analysis
Procedure, shortened: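 Chicken gizzard smooth muscle S1 myosin with actin plus tropomyosin at pCa 6.5, in 20 mM Tris HCl pH 7.5, 15 mM KCl, 6 mM MgCl2, 1 mM ATP. Compound at single 100 uM dose, 10 min at room temperature. Cytophos stop; phosphate read at 650 nm. % activity versus blank-corrected DMSO control.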

| SMILES | Activity (Bos taurus) [%] | also measured |
| --- | --- | --- |
| O=C(NCCCC1CCCCC1)NCCC1CCCCC1 | 44.4 | – |
| c1ccc(CCCCNCCCc2ccccc2)cc1 | 11.9 | – |
| O=C(NCCCc1ccccc1)NCc1ccc2[nH]ccc2c1 | 37.2 | – |
| O=C(NCCc1ccccc1)N1CCN(c2ccccc2)CC1 | 36.6 | – |
| O=S(=O)(NCCCc1ccccc1)NCCc1ccccc1 | 32.1 | – |
| O=C(NCCCn1ccnc1)NCCc1ccccc1 | 32.6 | – |
| CN(CCCc1ccccc1)C(=O)N(C)CCc1ccccc1 | 72.4 | Activity (Rattus norvegicus [2]): 5.74%; Activity (Rattus norvegicus [3]): 3.41% |

Second part, led by results:

| Activity (Bos taurus) [%] | SMILES | also measured |
| --- | --- | --- |
| 60.2 | O=C(NCCCc1ccccc1)NCC1CCCCC1 | – |
| 61.9 | O=C(NCCCc1ccccc1)NC1Cc2ccccc2C1 | solubility [1]: Insoluble |
| 30.6 | O=C(NCCCc1ccccc1)NCCc1ccco1 | – |
| 32.4 | O=C(NCCCc1ccccc1)N1CCCC1c1ccccc1 (stereo not given) | – |
| 37.9 | O=C(NCCCC1CCCCC1)NCCc1ccccc1 | – |
| 73 | O=C(NCCCc1ccccc1)N1CCCCC1c1ccccc1 (stereo not given) | Activity (Rattus norvegicus [2]): 13.32%; Activity (Rattus norvegicus [3]): 9.26% |
| 51.1 | O=C(NCCCc1ccccc1)NCCc1ccccc1 | Activity (Rattus norvegicus [2]): 18.9%; Activity (Rattus norvegicus [3]): 12.15%; Activity (Oryctolagus cuniculus): -2.1%; Activity (Gallus gallus): -4.7% |
| 81.4 | O=C(NCCCc1ccccc1)NCC1CCOCC1 | Activity (Rattus norvegicus [2]): 20.5%; Activity (Rattus norvegicus [3]): 13.1%; Activity (Oryctolagus cuniculus): 4.4%; Activity (Gallus gallus): 5.1% |
| 47.6 | O=C(NCCCc1ccccc1)NCc1cccs1 | – |
| 20.3 | O=C(NCCCc1ccccc1)NC1CCCCC1 | – |
